Source: PubChem
Hits are enriched below; roughly 9.6% of the tested compounds scored in any of these assays.
TNAP act hiacc: increases human TNAP activity under high phosphate acceptor concentration; P05186; purified TNAP, CDP-star luminescence, 1 M DEA, 30 min; hits give high values; 0 = EDTA background, 1 = DMSO-only activity; activation factor at 20 µM; 200,000 tested, under 10 active;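 active = activation factor at least 2 at 20 µM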
Target sequence (P05186 whole entry, looked up): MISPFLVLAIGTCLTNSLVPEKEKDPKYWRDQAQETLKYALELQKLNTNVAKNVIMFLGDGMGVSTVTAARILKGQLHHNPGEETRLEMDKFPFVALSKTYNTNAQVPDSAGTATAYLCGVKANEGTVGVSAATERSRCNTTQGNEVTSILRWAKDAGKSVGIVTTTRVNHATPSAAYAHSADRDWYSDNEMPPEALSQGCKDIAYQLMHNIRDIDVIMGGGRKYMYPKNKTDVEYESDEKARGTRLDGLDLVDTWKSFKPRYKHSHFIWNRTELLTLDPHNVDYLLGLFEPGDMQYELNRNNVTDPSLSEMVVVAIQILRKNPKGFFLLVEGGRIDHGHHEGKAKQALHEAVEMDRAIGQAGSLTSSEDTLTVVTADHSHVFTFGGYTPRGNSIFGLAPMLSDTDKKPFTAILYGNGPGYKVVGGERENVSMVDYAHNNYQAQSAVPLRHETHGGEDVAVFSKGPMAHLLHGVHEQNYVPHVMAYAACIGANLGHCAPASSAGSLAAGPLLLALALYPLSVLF
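Dosing: 20 µM single point. System: human TNAP. Amount: TNAP 1/800 final. Incubation: 30 min, room temperature. Read-out: TNAP activation factor scaled between EDTA and DMSO control wells. Signal: luminescence from CDP-star hydrolysis. Medium: 1 M DEA, pH 9.8, Mg2+, Zn2+. Control set: EDTA negative control, DMSO positive control.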
HCT116 bCat-KO: beta-catenin-lacking colon tumor cell growth suppression; HCT116 beta-catenin knockout viability, CellTiter-Glo, 60 h; hits give low values; viability, % at 10 µM; 140,000 compounds, 1.5% hits;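 active = viability at or under a set limit, the compound median less 4 SD, cut at about 6% in these data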;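 note: 0% = Hyamine 1622 control at 20 µM and 100% = untreated cell control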
TNAP inh noacc: blocks human TNAP activity with no phosphate acceptor present; P05186; 200,000 compounds, 0.26% hits; purified TNAP, CDP-star luminescence, 30 min; inhibition, % at 20 µM;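 active = tissue-nonspecific alkaline phosphatase inhibition above about 50% at 20 µM in the single-dose screen, limit read from the data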;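 note: 0% = DMSO negative control and 100% = EDTA positive control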
L major viab: inhibitors of Leishmania major promastigote growth | 200,000 compounds, 9% hits | Leishmania major promastigotes, resazurin fluorescence viability | inhibition, % at 10 µM | AID 1063; in the data active = inhibition above about 50%;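 note: promastigotes grown with compound for 44 hours at 28 °C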
PTEN del growth: growth suppressors of cells with PTEN tumor suppressor deletion; HCT116 PTEN-null viability, CellTiter-Glo, 60 h; hits give low values; 140,000 compounds, 1.2% hits; viability, % at 10 µM; AID 827;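 active = viability at or below a set limit, 4 SD under the median of all tested compounds, cut at about 3.7% in these data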;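 note: PTEN knockout HCT116 line with beta catenin targeted HCT116 as companion control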
TNAP inh hiacc: inhibitors of human TNAP at high phosphate acceptor concentration | P05186 | purified TNAP, CDP-star luminescence, 1 M DEA | inhibition, % at 20 µM | 200,000 compounds, 0.03% hits | AID 1135;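 active = over 50% inhibition of tissue-nonspecific alkaline phosphatase at 20 µM in the single-dose screen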;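 note: plate controls were DMSO wells for no effect and EDTA-quenched wells as full inhibition for full effect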
Lmaj promast 1uM: L. major promastigote growth inhibition, 1 uM repeat; resazurin fluorescence, 48 h; shares compounds with L major viab; AID 1258; inhibition, % at 1 µM; 1,100 compounds, 13% hits;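 active = inhibition above about 50% in both repeat tests, limit read from the data; inconclusive = one repeat under the set limit, the other over it; inactive = both repeats under the set limit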
Active calls of the source: *; i = inactive; ? = inconclusive; . = no result shown.

SMILES	TNAP act hiacc	HCT116 bCat-KO	TNAP inh noacc	L major viab	PTEN del growth	TNAP inh hiacc	Lmaj promast 1uM
Cc1cc(OCCN2CCCCC2)nc2ccccc12	1	75	-9	89*	70	2	-2
COc1cc2c(C#N)c(N3CCN(c4ccccc4OC)CC3)nc(N)c2c(N)n1	1	46	-2	73*	47	0	33
O=C(NCc1ccncc1)C(=O)Nc1nc(C23CC4CC(CC(C4)C2)C3)cs1	1	93	-68	51*	103	-1	18
O=C(/C=C/c1ccc(Br)cc1)Nc1ccc(S(=O)(=O)Nc2ncccn2)cc1	1	.	2	52*	.	0	.
Cn1c(=O)c2nc(-c3ccccc3)oc2c2ccccc21	1	76	-14	92*	77	-5	72*
Cc1nc([N+](=O)[O-])nn1C12CC3CC(CC(Cl)(C3)C1)C2	1	90	-10	88*	98	1	53*
Cc1c(Br)c([N+](=O)[O-])nn1CC(=O)Nc1ccc(C(N)=O)cc1	1	.	0	13	.	-1	.
COCCCN(C(=O)Nc1ccccc1)C(C)c1ccncc1 (stereo not given)	1.1	93	-19	-7	105	-10	.
CCn1c(CSc2nc3ccccc3s2)nnc1SCC(=O)c1ccc(O)c(O)c1	0.9	10	80*	-5	9	11	.
Cc1ccc(-c2cn(-c3ccccc3)c3[n+]2CCCS3)cc1	1.1	16	-16	100*	30	-6	46
CCn1c(=O)c(C(=O)NCc2ccc(OC)c(OC)c2)c(O)c2ccccc21	1.1	76	-7	84*	62	-8	-14
CCOC(=O)N1CCN(Cc2nc(C3CC3)no2)CC1	1.1	.	-8	9	.	-6	.
COc1ccc(-c2nc3ccccn3c2CN2CCN(c3ccccc3F)CC2)cc1	1.1	.	i	85*	.	-7	.
Cc1[nH]c2ccccc2c1C(=O)CCl	1	.	-6	99*	.	-4	.
O=C(NC1CCCCCC1)C(=S)NC1CCCCC1	1	.	-3	-4	.	-2	.
Cc1ccc(/C=C(\C#N)c2nn(-c3ccccc3)c(N)c2C#N)cc1	1	104	-8	65*	98	3	-6
COc1ccc(/C=C(\NC(=O)c2ccccc2)C(=O)OC[C@@H]2CCC[N+]3(C)CCCCC23)cc1OC (stereo not given in full)	1	.	-11	-1	.	1	.
COc1ccc(C=O)cc1Cn1ccnc1	1.1	.	-6	-8	.	-6	.
CC[n+]1c(C)sc2c(C)cc(C)cc21	1	91	15	69*	90	3	-11
NC(=O)C1CCN(C2CC(=O)N(Cc3ccc(N4CCCC4=O)cc3)C2=O)CC1 (stereo not given)	1.1	84	-12	-4	95	-6	.
COc1cc2[nH]c3c(N4CCN(c5ccccn5)CC4)ncnc3c2cc1OC	1	7	-18	100*	2.7*	-5	-29
COc1ccc2cc(Br)ccc2c1CC(=O)NC1CC(C)(C)NC(C)(C)C1	1	54	-12	100*	20	-5	-10
CCOc1ccc(Oc2ccc(Cl)cc2N)cc1	1	.	-6	18	.	-4	.
CCOC(=O)c1nn(-c2ccc(C)cc2)cc1C(=O)c1ccccc1	0.9	69	-3	31	79	13	.
O=C(O)C1C2C=CC(C2)C1C(=O)NCc1cccs1 (stereo not given)	1.1	.	-6	-4	.	-6	.
SMILES	TNAP act hiacc	HCT116 bCat-KO	TNAP inh noacc	L major viab	PTEN del growth	TNAP inh hiacc	Lmaj promast 1uM
Cc1[nH]c2c(Cl)cccc2c(=O)c1CN1CCCC1	1	87	-5	100*	92	0	93*
Cc1ccc(C)c(N2CCN(CCCNC(=O)Cn3cc4c(n3)CCC(C)C4)CC2)c1 (stereo not given)	1	10	-7	20	9	1	.
COc1cccc2c(=O)c(C/C=C(/C)Cl)c(C)[nH]c12	1	88	-20	100*	79	-3	99*
COc1ccc(CN(CCC#N)C(=S)NC(=O)c2ccccc2)cc1	1	67	-4	60*	68	1	.
Cc1ccccc1NC(=S)N1CCN(Cc2ccc3c(c2)OCO3)CC1	1	83	-14	24	86	3	.
COc1ccccc1N(C)S(=O)(=O)c1ccc(C(=O)Nc2ccc(N3CCOCC3)cc2)cc1	1	.	-6	99*	.	0	.
Cc1nc(C)c(N)c(=O)[nH]1	1	.	-16	-1	.	-3	.
CCOc1ccc(N(C(=O)c2cnsn2)C(C(=O)NC2CCCCC2)c2ccncc2)cc1 (stereo not given)	1	88	-17	76*	101	-1	-11
CCN1C(c2ccccc2)=C(c2ccccc2)S/C1=C\C=C1/SC(=S)N(C)C1=O	.	.	.	8	.	.	.
CCn1cc(C(=O)N[C@H](C)c2ccccc2)c(=O)c2cc(F)c(N3CCN(C)CC3)cc21	1	44	-17	85*	62	-4	-10
C[N+]1(C2CCC3CCCC2C3O)CCCC1 (stereo not given)	1	97	-24	65*	94	-3	-12
c1ccc2c(c1)CC/C2=N/Nc1nc2ccccc2[nH]1	1.1	.	-146	100*	.	-6	.
COc1ccc(NC(=O)C(=S)N2CCCC2)cc1	1.1	.	-11	-6	.	-6	.
O=C(COC(=O)/C=C/c1ccco1)Nc1cccc([N+](=O)[O-])c1	1	97	0	-4	92	-1	.
O=S(=O)(CC(CN1CCCCC1)N1CCCCC1)c1ccc2ccccc2c1 (stereo not given)	1	.	-7	99*	.	2	?
NNc1nc(-c2ccccc2)cc(-c2ccccc2)n1	1	.	3	91*	.	1	-22
CCS(=O)(=O)N1CCN(C2CCC(C)CC2)CC1 (stereo not given)	1	87	-10	90*	96	0	.
Cc1ccc(C(=O)OCC(=O)c2ccc(Cl)s2)s1	1.1	108	-9	92*	112	-5	-8
N#CC1=C2C=CC=CN2CC1=O	1	99	-9	-7	104	-2	.
